In paper PMC4207122 (Cell biology and toxicology, 2013):
Like-named read-outs stand apart in the source and are kept apart here.

Tests used:
[1] = test system: 22Rv1 human prostate cancer cells; experiment: Differential nuclear staining; type: cell-based
[2] = test system: LNCaP human prostate cancer cells; experiment: Differential nuclear staining; type: cell-based
[3] = test system: DU145 human prostate carcinoma cells; experiment: Differential nuclear staining; type: cell-based
[4] = test system: YT NK-like lymphoblastic lymphoma cells; experiment: Differential nuclear staining; type: cell-based
[5] = test system: human cervical HeLa cancer cells; experiment: Differential nuclear staining; type: cell-based; settings: for CC50: Homo sapiens, 20 h
in vitro = type: cell-based; settings: human
[6] = Differential nuclear staining; type: cell-based; settings: human, MCF-10A non-transformed mammary epithelial cells
[7] = Differential nuclear staining; type: cell-based; settings: mouse, wild type mouse embryonic fibroblasts (MEFs)
YT NK-like (YT) cells = experiment: Apoptosis/necrosis by annexin V-FITC and PI flow cytometry; type: cell-based; settings: 18 h; for mode of cell death: KTZ 15 μM, CTZ 10 μM, complexes 20–60 μM
Procedure, shortened: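 YT NK-like cells were exposed to test compounds for 18 h, then handled on ice, stained together with annexin V-FITC and PI, and analysed by flow cytometry with about 10,000 events per sample. Controls were 0.3% v/v DMSO solvent, 600 μM H2O2 and untreated cells. Annexin-positive cells (early plus late) were summed as apoptotic, and PI-only cells counted as necrotic. Values are the mean of three independent measurements with SD.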

Calf Thymus (CT) DNA = experiment: Circular dichroism; type: binding; settings: 20 h at 37 °C, pH 7.39 Tris/HCl buffer, up to ri 2.0 (molar ratio drug/DNA)
Procedure, shortened: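 Test compound stocks (1.5 mM) were freshly made in water and added to freshly prepared CT DNA (60 μM) in 5 mM Tris/HCl, 50 mM NaClO4, pH 7.39, at drug/DNA molar ratios of 0.5–2.0. Samples were incubated 20 h at 37 °C. Spectra were recorded at 25 °C over 220–420 nm, blank-corrected with noise reduction, and expressed as […].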

[8] = test system: all the cancer cells lines studied

SMILES | CC50 [1] [µM] | CC50 [2] [µM] | CC50 ([3]; Homo sapiens, DU-145, 20 h) [µM] | CC50 ([1]; Homo sapiens, 22Rv1, 20 h) [µM] | CC50 ([2]; Homo sapiens, LNCaP, 20 h) [µM] | CC50 ([4]; 20 h) [µM] | CC50 [5] [µM] | CC50 at 20 h [6] [µM] | CC50 at 20 h [7] [µM] | mode of cell death (YT NK-like (YT) cells) | change of CD spectrum of CT DNA (Calf Thymus (CT) DNA) | also measured
C[SH](C)(=O)[Ru-]([Cl])([Cl])([Cl])([Cl])[SH](C)(C)=O.[Na+] [Compound C1, Na[trans-RuCl4(DMSO)2]] | 114 | 46.5 |  |  |  |  |  |  |  |  |  | 
Clc1ccccc1C(c1ccccc1)(c1ccccc1)n1ccnc1 [CTZ, clotrimazole] |  |  | 43.6 | 19.2 | 15.4 | 16.7 | 94.3 | 79.4 | 35.3 | preferentially through apoptosis | no modifications | Relative Activity (R.A.) ([3]; DU145, relative to KTZ (1-6) or CTZ (7-12)): 1; Relative Activity (R.A.) ([1]; 22Rv1, relative to KTZ (1-6) or CTZ (7-12)): 1; Relative Activity (R.A.) ([2]; LNCaP, relative to KTZ (1-6) or CTZ (7-12)): 1; Relative Activity (R.A.) ([4]; YT, relative to KTZ (1-6) or CTZ (7-12)): 1; Relative Activity (R.A.) ([5]; relative to KTZ (1-6) or CTZ (7-12)): 1; CC50 at 20 h (in vitro): 95.3 µM; apoptosis induced relative to any of the Ru-CTZ complexes (YT NK-like (YT) cells): ≥ 3 fold; cytotoxicity against cancer cell lines (in words) [8]: moderate cytotoxicity
CC(=O)N1CCN(c2ccc(OCC3COC(Cn4ccnc4)(c4ccc(Cl)cc4Cl)O3)cc2)CC1 (centres unmarked) [KTZ, ketoconazole] |  |  | 28.6 | 24.2 | 27.9 | 4.9 | 66.7 | 37 | 31.3 | preferentially through apoptosis | no modifications | 
Cc1ccc(C(C)C)cc1.Cc1ccc(C(C)C)cc1.[Cl][Ru][Cl].[Cl][Ru][Cl] [Compound C3, [Ru(p-cymene)Cl2]2] | 141 | 29 |  |  |  |  |  |  |  |  |  | CC50 [3]: 218 µM; CC50 [4]: 164 µM
